# The list is not random: actives were taken first. Their share in the collection is about 1.5%.
# CHT block = inhibits the human high affinity choline transporter; CHT-expressing cells, membrane potential dye, choline response; stronger effect = lower value; 0.86% of 310,000 active; B-score at 10 µM; AID 488975;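 active means B-score over 3 SD under the library average, and starting fluorescence ratio not unusually high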;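 further: choline stimulus applied at its EC90 after an EC20 pre-addition; B-score computed on integrated fluorescence ratio after choline addition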
# T cell HTS = modulates CD8 T cell binding to vesicles | response (vesicle binding), % at 7 µM | 2C CD8+ T cell-vesicle binding, flow cytometry; stronger effect = lower value | 0.068% of 330,000 active | AID 2052;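 active means response, share of CD8 T cells binding vesicles, and their 90th percentile fluorescence all below set limits, cut at about 80% in these data, passing the limit was not always enough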;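 further: values below 100% mean blocked vesicle binding to the CD8+ T cells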
#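 material = purified 2C TCR transgenic mouse naive CD8+ T cells | controls = Unloaded micro-vesicles (low), QL9 vesicles with 0.7% DMSO (high) | detection = cytometric PE anti-B7-1 and Alexa647 anti-CD8 signals after 1% paraformaldehyde fixation | incubation = binding step 1.5 h, 37 °C, antibody labelling 20 min, ice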
# VLA-4 inh = inhibition in a human VLA-4 binding assay; 0.2% of 330,000 active; AID 2557; VLA-4 expressing cells, ligand binding flow cytometry; inhibition, % (about 7 µM as worked out from the volumes in the protocol); in the data active means inhibition above about 50%
# CHT allo act = allosteric activators of human choline transporter CHT. AID 488977. Q9GZV3. 0.49% of 310,000 active. CHT-expressing cells, membrane potential dye, choline EC20; stronger effect = higher value; LV-AA mutant CHT in HEK293 cells. B-score at 10 µM;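 active means initial fluorescence not abnormally high and integrated response B-score, plate-corrected, over 3 SD above library mean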
# CHT block conf = confirmation of human choline transporter CHT inhibitors; shares compounds with CHT block; CHT-expressing cells, choline membrane potential dye; LV-to-AA substituted CHT, HEK293 cells; CHT activity remaining % of control (stronger effect = lower value), % at 10 µM; 70% of 2,400 active; AID 493221;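 active means choline transporter activity left, mean of duplicates at 10 µM, below buffer-only control mean minus 3 SD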;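 further: depolarization triggered by choline at its EC90 following an EC20 pre-addition; 0% = hemicholinium-3 full block and 100% = buffer-only control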
# HEK293 MPD ctr = counter-screen for CHT inhibitors: effect in parental HEK293 cells; 4% of 2,400 active; membrane potential dye, choline response; active = decrease or increase beyond buffer ±3SD; shares compounds with CHT block; AID 493222; membrane potential ratio readout (active if shifted either direction beyond buffer ±3SD; no single direction) at 10 µM;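 further: parental cells lack the transporter so any hit is non-specific; ratio is peak minus trough fluorescence over baseline after EC90 choline challenge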
# Active calls of the source: *; i = inactive; x = no result given.
SMILES,CHT block,T cell HTS,VLA-4 inh,CHT allo act,CHT block conf,HEK293 MPD ctr
O=S(=O)(c1ccccc1)c1ccc(C(F)(F)F)cn1,i,311,4,i,x,x
COc1cc(OC)c2c(-c3ccccc3)cc(=O)oc2c1C(CCN1CCCCC1)c1ccc2c(c1)OCO2 (centres undefined),-9.5*,x,x,i,45%*,i
O=S(=O)(Nc1ccncc1)c1ccccc1,i,293,4,i,x,x
COc1ccccc1-c1nnc(-c2ccc(C)cc2)o1,i,194,-57,i,x,x
NNC(=O)c1ccc(NS(=O)(=O)c2ccc(Br)cc2)cc1,i,539,0,i,x,x
Cc1ccsc1C1Nc2ccc3ncccc3c2C2=C1C(=O)CCC2 (centres undefined),i,524,1,i,x,x
CCC(=O)Nc1nc(=S)ss1,i,271,9,i,x,x
Cc1cc2nc(C)c(Cl)c(=O)n2[nH]1,-7.4*,137,-1,i,20%*,i
CCC(CC)c1nc(C(N)=O)c2[nH]c(=O)n(-c3ccc(OC)c(OC)c3)c2n1,i,316,18,i,x,x
C=CCNC(=O)c1ccc(NC(=O)CC2SC(N3CCCC3)=NC2=O)cc1 (centres undefined),i,306,3,i,x,x
Cc1ccc(-c2nnc(N3CC(C)OC(C)C3)c3ccccc23)cc1 (centres undefined),-7.5*,193,7,i,59%*,i
CCOC(=O)N1CCN(C(=O)/C=C/c2ccc(C(C)(C)C)cc2)CC1,i,221,2,i,x,x
O=C(CN(C(=O)CCC(=O)Nc1ccccn1)c1ccccc1F)NCc1ccc2c(c1)OCO2,i,140,12,i,x,x
COc1ccc(C(=O)Nc2nc(CC(=O)NCCc3ccccc3)cs2)cc1,-5.1*,659,-10,i,i,i
O=C(Nc1cccnc1)c1ccc(COc2ccccc2Cl)o1,-7.3*,731,36,i,56%*,i
CCOC(=O)c1ccc(CC(=O)c2ccc(O)cc2O)o1,-6*,375,14,i,68%*,i
CC(C)(C)CN1C(=O)C(=O)NC[C@@H]1CCCCN,i,264,6,i,x,x
COc1ccccc1C(=O)NC(=O)COC(=O)Cn1[nH]c(=O)c2ccccc2c1=O,i,489,1,i,x,x
COc1cccc(C(=O)Nc2ccc(S(=O)(=O)Nc3cc(C)nc(C)n3)cc2)c1,i,230,-8,i,x,x
CC1CCN(C2CCN(S(=O)(=O)c3ccc(C(F)(F)F)cc3)CC2)CC1,i,909,3,i,x,x
Cc1ccc(S(=O)(=O)NCCC(=O)N2CCC(Cc3ccccc3)CC2)cc1,i,307,-6,i,i,i
COc1ccc(OC)c(NS(=O)(=O)c2ccc3c(c2)n(C)c(=O)n3C)c1,i,335,4,i,x,x
O=C(O)[C@H]1CCCC[C@H]1C(=O)Nc1ccc(S(=O)(=O)N2CCOCC2)cc1,i,253,4,i,x,x
COc1cc(C(=O)OCC2CC(c3ccccc3)=NO2)cc(OC)c1OC (centres undefined),i,326,-12,i,i,i
Cc1nn(C(C)C(=O)NC(C)CCc2ccccc2)c(=O)c2cc3occc3n12 (centres undefined),-6.9*,125,14,i,55%*,i
SMILES,CHT block,T cell HTS,VLA-4 inh,CHT allo act,CHT block conf,HEK293 MPD ctr
CCCn1cc2c(c1-c1ccc(C)cc1)c(=O)n(C)c(=O)n2C,i,241,-7,i,x,x
O=C(Nc1ncc([N+](=O)[O-])s1)C1CC(=O)N(c2ccc(F)cc2)C1 (centres undefined),-6.7*,229,8,i,40%*,i
Clc1ccccc1OCc1nnc2n1CCCCC2,i,109,-11,i,x,x
Cc1ccc(NC(=S)Nc2ccc3[nH]c(=O)[nH]c3c2)cc1C,-6.9*,386,18,i,63%*,i
CN(C)c1ccc(/C=C/c2cccc[n+]2[O-])cc1,i,505,-1,i,x,x
CC1CC(C)CN(CCC(=O)Nc2ccc(Br)cc2)C1 (centres undefined),i,302,-6,i,x,x
Cc1nn(C)cc1S(=O)(=O)NCc1ccccc1Cl,i,108,9,i,x,x
N#Cc1c(NCCN)nc(-c2ccccc2)c2c1CCCC2,-6.3*,244,-6,i,40%*,i
CC(C)=CCN1CCN(Cc2nc(-c3ccc(F)cc3)cs2)CC1CCO (centres undefined),-5.4*,0,x,i,i,i
C#CC[N+](CC)(CC)CC#Cc1ccccc1,-7.7*,486,4,i,35%*,i
O=C(C[n+]1cc(Br)cc2ccccc21)c1ccc(Br)cc1,-5.7*,184,-32,i,30%*,i
COc1ccccc1CC(Cc1nc2ccccc2[nH]1)c1nc2ccccc2[nH]1 (centres undefined),-8.6*,261,36,i,36%*,i
COc1ccc(CN2CCN(CC=C(C)C)C(CCO)C2)cc1Cn1cccn1 (centres undefined),-6*,161,22,i,64%*,i
COC(=O)C(CC(=O)c1ccccc1)CC(=O)c1ccccc1,-5*,184,5,i,i,i
Fc1ccc(-c2nc3c(-c4ccc(F)cc4)cnn3cc2CCN2CCOCC2)cc1,-6.6*,408,13,i,59%*,i
NC(=O)c1sc(-c2ccsc2)cc1NS(=O)(=O)c1ccc(C(F)(F)F)cc1,-6.9*,668,3,i,i,i
CC(/C=N/NC(=O)c1cc(-c2ccncc2)nc2ccccc12)=C\c1ccco1,-7.5*,168,15,i,40%*,i
CC1CCCCN1CCCNC(=O)c1nn(C)c2c1CSc1ccccc1-2 (centres undefined),-7.6*,552,-1,i,8.6%*,i
CCCN(C(=O)c1cnccn1)c1c(N)n(Cc2ccccc2)c(=O)[nH]c1=O,x,354,11,x,x,x
Cc1cccc(C)c1OCc1cc(C(=O)N2CCN(C3CCCC3)CC2)no1,-6.3*,406,-5,i,53%*,i
Cc1ccc(S(=O)(=O)Oc2cccc(/C=N/n3cnnc3)c2)cc1,-10*,546,3,i,56%*,i

# Source: PubChem BioAssay
